NF-kB neuron act: raises NF-kB expression in human neuronal cells. NF-kB reporter expression; hits give high values. fold change at 12.5 µM. 190,000 tested, 1.6% active. AID 1239; in the data active = fold change above about 3.3
Pf gametocyte: kills late stage P. falciparum gametocytes | P. falciparum stage V gametocytes, ATP luminescence, 24 h | inhibition, % at 10.9 µM | 150,000 tested, 0.065% active;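 active = inhibition above the mean plus 3 SD of compounds within the control limits, set per campaign, cut at about 38% in these data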;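 note: 0% = DMSO wells and 100% = medium only without gametocytes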
APP 5'UTR act: APP 5'UTR luciferase reporter activation. SH-SY5Y APP 5'UTR luciferase reporter, luminescence; zero percent = DMSO vehicle wells. activation, % at 2 µM. 190,000 tested, 1% active. AID 1276;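 active = activation above a set limit, based on mean plus 3 SD of controls, cut at about 140% in these data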
FLuc act counter: firefly luciferase counter-screen for stimulation assays; P08659; ATPlite luciferase biochemical, luminescence, 10 min; 0 = ATP-free wells, 1 = DMSO control; activation factor at 10 µM; 200,000 tested, under 10 active;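 active = luciferase activation factor, scaled between plate controls, of at least 2 with compound at 10 µM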
Target sequence (P08659 whole entry, looked up): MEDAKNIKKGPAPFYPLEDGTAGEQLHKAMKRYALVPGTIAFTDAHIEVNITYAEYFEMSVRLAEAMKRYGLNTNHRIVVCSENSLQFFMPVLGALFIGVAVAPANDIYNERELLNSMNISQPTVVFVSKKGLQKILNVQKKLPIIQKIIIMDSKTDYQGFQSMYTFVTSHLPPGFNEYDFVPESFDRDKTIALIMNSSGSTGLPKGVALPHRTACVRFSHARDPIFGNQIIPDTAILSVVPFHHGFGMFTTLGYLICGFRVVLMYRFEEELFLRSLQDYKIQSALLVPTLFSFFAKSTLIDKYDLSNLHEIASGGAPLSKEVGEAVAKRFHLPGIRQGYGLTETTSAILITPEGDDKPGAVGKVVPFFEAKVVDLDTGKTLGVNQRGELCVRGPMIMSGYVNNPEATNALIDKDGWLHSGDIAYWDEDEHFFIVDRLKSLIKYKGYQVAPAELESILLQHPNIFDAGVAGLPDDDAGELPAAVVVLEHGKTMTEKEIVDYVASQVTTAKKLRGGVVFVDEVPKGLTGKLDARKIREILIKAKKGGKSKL
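Assay system: Luciferase/luciferin detection reagent, cell-free biochemical luciferase assay / Read-out: luciferase activation / Benchmarks: No-ATP low control, compound-free enzyme-plus-ATP high control / Medium: PBS buffer for ATP / Detection: luminescence measurement of luciferase light output / Schedule: 10 min at ambient temperature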
FLuc inhib CS: inhibits firefly luciferase, flagging false hits in luciferase inhibition screens; P08659; ATPLite firefly luciferase biochemical luminescence, 10 min; inhibition, % at 10 µM; 200,000 tested, 1.5% active; AID 1006;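 active = inhibition above about 50% when tested at 10 µM, limit read from the data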
STAT1 act: increases IFN-gamma driven STAT1 reporter signal; NIH 3T3 STAT1-luciferase reporter, luminescence; 100% = IFN-gamma alone, no compound; activation (% of control), % at 5.5 µM; 200,000 tested, 2.6% active; AID 932;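 active = activation above the screen-wide mean activation plus 3 SD, cut at about 130% in these data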;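 note: raw ratio to IFN-gamma control signal so 100% means no change and 0% no light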
Numbers without * were called inactive; nt = not tested or not shown. This is a sample that favours compounds with a hit; in the whole collection about 3.5% have one here.

SMILES	NF-kB neuron act	Pf gametocyte	APP 5'UTR act	FLuc act counter	FLuc inhib CS	STAT1 act
COc1ccc(-n2ncc3c(N4CCCCC4)ncnc32)cc1	0.27	nt	39	0.1	94*	33
Cc1occc1C(=O)N/N=C/C=C/c1ccccc1	2.6	-5	55	0.9	14	146*
CC1CCN(C(=O)CSc2nc3ccccc3s2)CC1	2.8	7	94	1	4	132*
Cc1cccc(OCCCC(=O)Nc2ccc(Br)cc2)c1	1	nt	-4	1.1	-7	107
CCNC(=S)N/N=C/c1sc(N2CCCCC2)nc1-c1cccs1	1.1	-33	16	0.4	62*	119
O=C(c1ccc(Br)cc1)c1cc([N+](=O)[O-])ccc1N1CCCCC1	5*	-25	-95	1	1	102
CCOC(=O)c1sc(NC(=O)C2CCC2)cc1C	1.8	6	46	0.5	50*	120
COc1ccc(OCCOC(=O)Nc2ccccc2)cc1	0.86	nt	4	1.1	-6	98
CCN(CC)S(=O)(=O)c1cccc(C(=O)N/N=C(\C)c2cccs2)c1	2.8	-4	112	0.5	47	129*
COCc1nnc(NC(=O)c2ccc(OC)cc2OC)s1	4.4*	12	101	0.4	56*	116
COc1ccc(-c2nc3n(n2)C(c2ccccc2)C2=C(CCCC2=O)N3)cc1OC (centres undefined)	1.2	-38	9	1.1	-6	91
Cc1c(-n2c(SCC(=O)O)nnc2-c2ccccc2Cl)c(=O)n(-c2ccccc2)n1C	0.91	-17	8	1.1	-6	99
O=C(Nc1cccnc1)c1cc(-c2ccccc2)on1	1.2	nt	17	0.3	65*	106
Cn1c(=O)c(/C=C/c2ccc(F)cc2)nc2ccccc21	1.9	6	38	0.7	30	120
Cc1cc(-c2nc3ncccc3o2)ccc1N	1.8	nt	43	0.7	30	139*
CCN1C(=O)c2ccc(C(=O)Nc3ncc(C)s3)cc2C1=O	1.8	14	2	0.1	86*	114
NCCc1c(-c2ccccc2)n(-c2ccccc2)c2ccccc12	0.61	nt	11	1	-4	112
Cc1cccc(Nc2nc(-c3ccncc3)cs2)c1	0.67	nt	51	1	0	130*
Fc1cccc2sc(Nc3nc4c(F)cccc4s3)nc12	1	nt	39	1	1	104
O=c1[nH][nH]cc1C=Nc1ccccc1O	6.2*	nt	22	1	-2	82
Cn1c(=O)c2c(ncn2CCC(=O)N/N=C/c2ccncc2)n(C)c1=O	nt	0	nt	nt	nt	nt
Clc1ccc(SCc2cn3cccnc3n2)cc1	1.8	nt	3	1	4	124
CCN1CCN(C(C)C(=O)NC2CCCCC2)CC1 (centres undefined)	nt	1	nt	nt	nt	nt
Cc1ccc(O)c(N=NC2=C(O)CC(C)(C)CC2=O)c1	2.8	nt	-36	0.4	62*	94
Cc1ccccc1C1=N/C(=C/c2cccs2)C(=O)O1	1.5	-15	8	0.2	85*	98
SMILES	NF-kB neuron act	Pf gametocyte	APP 5'UTR act	FLuc act counter	FLuc inhib CS	STAT1 act
O=C(CSc1ccccn1)Nc1nc2ccccc2s1	1.9	-1	1	1	-3	112
O=C(Nc1ccccc1)c1cc2n(n1)C(C(F)(F)F)CC(C1CC1)N2 (centres undefined)	2.3	nt	86	1	0	142*
CC1CN(c2ncnc3c2cnn3-c2ccc(Cl)cc2)CC(C)O1 (centres undefined)	1.5	nt	47	0.8	16	147*
CC(NCc1ccc(S(N)(=O)=O)cc1)C(=O)Nc1cccc(Cl)c1 (centres undefined)	nt	-14	nt	nt	nt	nt
COc1ccc2[nH]cc(/C=C/C(=O)c3ccccc3)c2c1	nt	-5	nt	nt	nt	nt
COc1ccccc1C1CC(=O)Nc2cc3c(cc21)OCCO3 (centres undefined)	2.4	nt	-95	1	-2	96
CCOc1ccccc1NC(=O)c1ccc(Cl)c(NC(=O)CC(c2ccccc2)c2ccccc2)c1	1.1	nt	5	1	-4	99
Cc1ccc(N2CN=C(c3ccccc3)NC2=S)cc1	2.3	nt	77	1	2	130*
O=S(=O)(c1ccccc1)c1cnc(-c2ccccc2)nc1N1CCCCC1	1.6	0	-5	1	0	145*
N/C(=N\OC(=O)/C=C/c1ccccc1)c1ccc(Cl)cc1	nt	9	nt	nt	nt	nt
Cc1cccc(C)c1NC(=O)C1(NC(=O)C2CCCN2C(=O)OC(C)(C)C)CCCCC1 (centres undefined)	0.98	-5	10	1	5	105
CC(C)c1ccc(CNC(=O)CSCC(=O)Nc2ccc3ccccc3c2)cc1	1.3	nt	-14	1	-2	101
COc1ccc(NC(=O)c2cccc(OS(=O)(=O)N(C)C)c2)cc1	4.8*	7	157*	0.5	54*	110
COc1ccc(-c2csc(N3C(=O)C4C5c6ccccc6C(c6ccccc65)C4C3=O)n2)cc1 (centres undefined)	1	nt	-8	1.1	-6	94
O=C(NCCCN1CCOCC1)c1cc(-c2ccccc2)on1	5.5*	-18	19	1	-3	118
Cc1cc(N/N=C/c2ccncc2)nc2ccccc12	0.93	-41	98	0.8	23	147*
Cc1ccc(NC(=O)C(=O)NCC2CCCO2)cc1 (centres undefined)	2.1	-20	42	0.9	10	137*
O=C(NC(=S)Nc1ccc2c(c1)OCO2)c1ccc(Cl)cc1	2.5	3	165*	1	3	130*
C/C(=N\NC(=O)c1ccn(C)n1)c1ccc(NC(=O)C2CCCC2)cc1	0.99	nt	8	1	-5	135*
COCCNc1nnnc2c1sc1nc(N3CCOCC3)c3c(c12)CCCC3	0.47	nt	13	1	-5	98
O=C(NNC(=S)Nc1ccc(Cl)cc1)c1cccs1	1.8	-6	53	0.9	8	131*
CCOc1ccc(/C=C/C(=O)C(C(N)=O)=C2SCCS2)cc1	1.9	-16	30	0.4	58*	104
Cc1ccc(C(=O)c2cc3ccccc3o2)cc1[N+](=O)[O-]	2	11	79	1	1	139*
O=C(c1ccco1)N1c2ccccc2Sc2ccccc21	1.1	-35	-12	1.1	-5	98
O=C1c2ccccc2S(=O)(=O)c2cc(C(=O)N3CCN(c4ccc(Cl)cn4)CC3)ccc21	nt	6	nt	nt	nt	nt
SMILES	NF-kB neuron act	Pf gametocyte	APP 5'UTR act	FLuc act counter	FLuc inhib CS	STAT1 act
Cc1c(/C(O)=C2/C(=O)C(=O)N(CCN3CCOCC3)C2c2cccs2)cnn1-c1ccccc1 (centres undefined)	1.7	-25	52	0.9	9	143*
O=C(c1ccc(COc2ccc3c(c2)CCC3)o1)N1CCN(c2ccccc2)CC1	nt	-5	1	nt	nt	102
O=c1c(Br)c(NCc2ccccc2)cnn1-c1ccc(F)cc1	1.9	6	21	1.1	-9	129*
O=C(Nc1cc2c(cc1Cl)OCCCO2)c1ccc(F)cc1	2.9	3	62	0.9	9	145*
O=c1c2cc(NC(=S)NCc3cccnc3)ccc2nc2n1CCCCC2	1.3	-13	39	1	4	105
Cc1ccc(C(C(=O)NCc2ccc(F)cc2)N(CCCO)C(=O)C2COc3ccccc3O2)o1 (centres undefined)	0.76	7	-3	1	-3	100

Screening data deposited in PubChem BioAssay by several laboratories.
